# Measurements from ChEMBL document CHEMBL1125273, “Synthesis and biological evaluation of quinocarcin derivatives: thioalkyl-substituted quinones and hydroquinones” (J Med Chem, 1991).
# Experiments:
# [1] = Antitumor activity in vivo in CD2F1 mice measured in terms of percent increase in lifespan calculated at a dose of 6.25 mg/kg intraperitoneally on days 1-5.; type: functional; conditions: Mus musculus, ip, route intraperitoneal
# Outline: (§1)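 P388 lymphocytic leukemia cells (1×10^6) were implanted ip into CD2F1 mice (about 22 g), five mice per group. Drug was given ip from the day after implantation, either once (day 1) or daily on days 1–5. ILS = (T/C − 1) × 100, where T and C are the median survival times of treated and control mice.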
# [2] = Antitumor activity in vivo in CD2F1 mice measured in terms of percent increase in lifespan calculated at a dose of 12.5 mg/kg intraperitoneally on day one.; type: functional; conditions: Mus musculus, ip, route intraperitoneal; outline: as §1
# [3] = tested on: HeLa; experiment: In vitro concentration required to inhibit the growth of HeLa S3 cells by 50%; type: functional, cell-based; conditions: Homo sapiens
# Outline: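 HeLa S3 cells (5 × 10⁴) seeded in Eagle's MEM with 10% FBS and 0.06 mg/mL kanamycin; graded drug concentrations, diluted in growth medium, added 24 h after seeding. Incubated 72 h at 37 °C, humidified 5% CO₂. Monolayers then washed, detached with 0.05% trypsin/0.02% EDTA and counted electronically; IC50 taken as concentration giving 50% growth inhibition.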
# [4] = tested on: CCRF S-180; experiment: Ratio of ILS tested compound/quinocarcin against murine sarcoma S-180 tumor cell line implanted subcutaneously in mice and the compound administered intravenously at a dose of 4.41 mg/kg on days 1-5.; type: functional, Mus musculus; conditions: route intravenous
# [5] = tested on: Homo sapiens; experiment: Ratio of ILS tested compound/quinocarcin against human mammary carcinoma MX-1 cell line implanted subcutaneously in mice and the compound administered intravenously at a dose of 4.41 mg/kg on days 1-5.; type: functional; conditions: route intravenous
# [6] = Ratio of the ILS tested compound/quinocarcin was determined for day one in CD2F1 mice.; type: functional, Mus musculus
# Outline: (§2)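 CD2F1 mice (5 per group) received 10^6 P388 cells ip. Drug was given ip on day 1 or on days 1–5. ILS was taken as (T/C − 1) × 100 from median survival times, and each compound's ILS was divided by the ILS of quinocarcin.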
# [7] = Ratio of the ILS tested compound/quinocarcin was determined in CD2F1 mice on days 1-5.; type: functional, Mus musculus; outline: as §2
# [8] = Antitumor activity in vivo in CD2F1 mice measured in terms of percent increase in lifespan calculated at a dose of 37.5 mg/kg intraperitoneally on day one.; type: functional; conditions: Mus musculus, ip, route intraperitoneal; outline: as §1
# [9] = Antitumor activity in vivo in CD2F1 mice measured in terms of percent increase in lifespan calculated at a dose of 5-10 mg/kg intraperitoneally on days 1-5.; type: functional, Mus musculus; outline: as §1
# [10] = tested on: Co-3; experiment: Ratio of ILS tested compound/quinocarcin against Co-3 tumor cell line implanted subcutaneously in mice and the compound administered intravenously at a dose of 13.8 mg/kg on days 1-5.; type: functional, Homo sapiens; conditions: route intravenous
# [11] = tested on: LC-06 cell line; experiment: Ratio of ILS tested compound/quinocarcin against LC-06 cell lines implanted subcutaneously in mice and the compound administered intravenously at a dose of 5.59 mg/kg on days 1-5.; type: functional, Homo sapiens; conditions: route intravenous
# [12] = tested on: CCRF S-180; experiment: Ratio of ILS tested compound/quinocarcin against murine sarcoma S-180 tumor cell line implanted subcutaneously in mice and the compound administered intravenously at a dose of 10 mg/kg on days 1-5.; type: functional, Mus musculus; conditions: route intravenous
# [13] = tested on: St-4; experiment: Ratio of ILS tested compound/quinocarcin against St-4 tumor cell line implanted subcutaneously in mice and the compound administered intravenously at a dose of 13.8 mg/kg on days 1-5.; type: functional, Homo sapiens; conditions: route intravenous
# [14] = tested on: St-4; experiment: Ratio of ILS tested compound/quinocarcin against St-4 tumor cell line implanted subcutaneously in mice and the compound administered intravenously at a dose of 8.78 mg/kg on days 1-5.; type: functional, Homo sapiens; conditions: route intravenous
# [15] = tested on: Homo sapiens; experiment: Ratio of ILS tested compound/quinocarcin against human mammary carcinoma MX-1 cell line implanted subcutaneously in mice and the compound administered intravenously at a dose of 4.41 mg/kg on days 1-5.c means number of cured mice.; type: functional; conditions: route intravenous
# [16] = tested on: Homo sapiens; experiment: Ratio of ILS tested compound/quinocarcin against human mammary carcinoma MX-1 cell line implanted subcutaneously in mice and the compound administered intravenously at a dose of 5.59 mg/kg on days 1-5.c means number of cured mice.; type: functional; conditions: route intravenous
# [17] = Antitumor activity in vivo in CD2F1 mice measured in terms of percent increase in lifespan calculated at a dose of 12.5 mg/kg intraperitoneally on days 1-5.; type: functional; conditions: Mus musculus, ip, route intraperitoneal; outline: as §1
# [18] = Antitumor activity in vivo in CD2F1 mice measured in terms of percent increase in lifespan calculated at a dose of 25 mg/kg intraperitoneally on day one.; type: functional; conditions: Mus musculus, ip, route intraperitoneal; outline: as §1
# [19] = tested on: CCRF S-180; experiment: Ratio of ILS tested compound/quinocarcin against murine sarcoma S-180 tumor cell line implanted subcutaneously in mice and the compound administered intravenously at a dose of 12.5 mg/kg on days 1-5.; type: functional, Mus musculus; conditions: route intravenous
# [20] = tested on: Homo sapiens; experiment: Ratio of ILS tested compound/quinocarcin against human mammary carcinoma MX-1 cell line implanted subcutaneously in mice and the compound administered intravenously at a dose of 5.96 mg/kg on days 1-5.; type: functional; conditions: route intravenous
# [21] = tested on: Homo sapiens; experiment: Ratio of ILS tested compound/quinocarcin against human mammary carcinoma MX-1 cell line implanted subcutaneously in mice and the compound administered intravenously at a dose of 9.35 mg/kg on days 1-5.; type: functional; conditions: route intravenous
# [22] = Antitumor activity in vivo in CD2F1 mice measured in terms of percent increase in lifespan calculated at a dose of 50 mg/kg intraperitoneally on day one.; type: functional; conditions: Mus musculus, ip, route intraperitoneal; outline: as §1
# [23] = Antitumor activity in vivo in CD2F1 mice measured in terms of percent increase in lifespan calculated at a dose of 6.25 mg/kg intraperitoneally on day one.; type: functional; conditions: Mus musculus, ip, route intraperitoneal; outline: as §1
# [24] = Antitumor activity in vivo in CD2F1 mice measured in terms of percent increase in lifespan calculated at a dose of 3.13 mg/kg intraperitoneally on days 1-5.; type: functional; conditions: Mus musculus, ip, route intraperitoneal; outline: as §1
# [25] = tested on: CCRF S-180; experiment: Ratio of ILS tested compound/quinocarcin against murine sarcoma S-180 tumor cell line implanted subcutaneously in mice and the compound administered intravenously at a dose of 3.13 mg/kg on days 1-5.; type: functional, Mus musculus; conditions: route intravenous
# [26] = tested on: Homo sapiens; experiment: Ratio of ILS tested compound/quinocarcin against human mammary carcinoma MX-1 cell line implanted subcutaneously in mice and the compound administered intravenously at a dose of 2.97 mg/kg on days 1-5.; type: functional; conditions: route intravenous
# [27] = tested on: Homo sapiens; experiment: Ratio of ILS tested compound/quinocarcin against human mammary carcinoma MX-1 cell line implanted subcutaneously in mice and the compound administered intravenously at a dose of 4.67 mg/kg on days 1-5.c means number of cured mice.; type: functional; conditions: route intravenous
# [28] = tested on: Co-3; experiment: Ratio of ILS tested compound/quinocarcin against Co-3 tumor cell line implanted subcutaneously in mice and the compound administered intravenously at a dose of 5.58 mg/kg on days 1-5.; type: functional, Homo sapiens; conditions: route intravenous
# [29] = tested on: Co-3; experiment: Ratio of ILS tested compound/quinocarcin against Co-3 tumor cell line implanted subcutaneously in mice and the compound administered intravenously at a dose of 9.18 mg/kg on days 1-5.; type: functional, Homo sapiens; conditions: route intravenous
# [30] = tested on: CCRF S-180; experiment: Ratio of ILS tested compound/quinocarcin against murine sarcoma S-180 tumor cell line implanted subcutaneously in mice and the compound administered intravenously at a dose of 5.85 mg/kg on days 1-5.; type: functional, Mus musculus; conditions: route intravenous
# [31] = tested on: St-4; experiment: Ratio of ILS tested compound/quinocarcin against St-4 tumor cell line implanted subcutaneously in mice and the compound administered intravenously at a dose of 5.58 mg/kg on days 1-5.; type: functional, Homo sapiens; conditions: route intravenous
# [32] = tested on: St-4; experiment: Ratio of ILS tested compound/quinocarcin against St-4 tumor cell line implanted subcutaneously in mice and the compound administered intravenously at a dose of 9.18 mg/kg on days 1-5.; type: functional, Homo sapiens; conditions: route intravenous
# [33] = tested on: Homo sapiens; experiment: Ratio of ILS tested compound/quinocarcin against human mammary carcinoma MX-1 cell line implanted subcutaneously in mice and the compound administered intravenously at a dose of 3.55 mg/kg on days 1-5.; type: functional; conditions: route intravenous
# [34] = tested on: Homo sapiens; experiment: Ratio of ILS tested compound/quinocarcin against human mammary carcinoma MX-1 cell line implanted subcutaneously in mice and the compound administered intravenously at a dose of 5.58 mg/kg on days 1-5.c means number of cured mice.; type: functional; conditions: route intravenous
# [35] = tested on: CCRF S-180; experiment: Ratio of ILS tested compound/quinocarcin against murine sarcoma S-180 tumor cell line implanted subcutaneously in mice and the compound administered intravenously at a dose of 6.25 mg/kg on days 1-5.; type: functional, Mus musculus; conditions: route intravenous
# [36] = tested on: Homo sapiens; experiment: Ratio of ILS tested compound/quinocarcin against human mammary carcinoma MX-1 cell line implanted subcutaneously in mice and the compound administered intravenously at a dose of 12.7 mg/kg on days 1-5.c means number of cured mice.; type: functional; conditions: route intravenous
# [37] = Antitumor activity in vivo in CD2F1 mice measured in terms of percent increase in lifespan calculated at a dose of 200 mg/kg intraperitoneally on day one.; type: functional; conditions: Mus musculus, ip, route intraperitoneal; outline: as §1
smiles,measurement,setting,value
CSC1=C(SC)C(=O)C2=C(C[C@H]3[C@H]4[C@H](C(=O)O)C[C@@H](C(C#N)N3[C@H]2CO)N4C)C1=O (some centres not stated),ILS at 6.25 mg/kg,[1],71%
same,ILS at 12.5 mg/kg,[2],53%
same,IC50,[3],0.13 µg/mL
same,T/C,[4],1.06
same,T/C,[5],0.67
same,R,[6],1.23
same,R,[7],0.59
COc1c2c(c(OC)c(SC(C)C)c1SC(C)C)[C@@H]1COC3[C@@H]4C[C@@H](C(=O)O)[C@H]([C@H](C2)N31)N4C (some centres not stated),ILS at 37.5 mg/kg,[8],9%
same,IC50,[3],0.05 µg/mL
COc1cccc2c1[C@@H]1COC3[C@@H]4C[C@@H](C(=O)O)[C@H]([C@H](C2)N31)N4C (some centres not stated),ILS at 12.5 mg/kg,[2],48%
same,ILS,[9],120%
same,T/C,[10],0.22
same,IC50,[3],0.11 µg/mL
same,T/C,[11],0.23
same,T/C,[12],0.74
same,T/C,[13],0.42
same,T/C,[14],0.55
same,T/C,[15],0
same,T/C,[16],0.01
same,R,[6],1
same,R,[7],1
CC(C)SC1=C(SC(C)C)C(=O)C2=C(C[C@H]3[C@H]4[C@H](C(=O)O)C[C@@H](C(C#N)N3[C@H]2CO)N4C)C1=O (some centres not stated),ILS at 12.5 mg/kg,[17],119%
same,ILS at 25 mg/kg,[18],65%
same,IC50,[3],0.012 µg/mL
same,T/C,[19],0.37
same,T/C,[20],0.83
same,T/C,[21],0.22
same,R,[6],1.48
same,R,[7],1.35
COc1c2c(c(OC)c(SC(C)C)c1SC(C)C)[C@H](CO)N1C(C#N)[C@@H]3C[C@@H](C(=O)O)[C@H]([C@@H]1C2)N3C (some centres not stated),ILS at 50 mg/kg,[22],7%
same,IC50,[3],0.17 µg/mL
CC(C)SC1=C(SC(C)C)C(=O)C2=C(C[C@H]3[C@H]4[C@H](C(=O)O)C[C@@H](C5OC[C@@H]2N53)N4C)C1=O (some centres not stated),ILS at 6.25 mg/kg,[23],69%
same,ILS at 3.13 mg/kg,[24],98%
same,IC50,[3],0.0019 µg/mL
same,T/C,[25],0.73
same,T/C,[26],0.046
same,T/C,[27],0
same,R,[6],1.57
same,R,[7],1.11
CSC1=C(SC)C(=O)C2=C(C[C@H]3[C@H]4[C@H](C(=O)O)C[C@@H](C5OC[C@@H]2N53)N4C)C1=O (some centres not stated),ILS at 6.25 mg/kg,[23],48%
same,ILS at 3.13 mg/kg,[24],91%
same,T/C,[28],0.43
same,T/C,[29],0.21
same,IC50,[3],0.019 µg/mL
same,T/C,[30],0.86
same,T/C,[31],0.56
same,T/C,[32],0.2
same,T/C,[33],0.21
same,T/C,[34],0.006
same,R,[6],1.85
same,R,[7],0.88
CSc1c(O)c2c(c(O)c1SC)[C@H](CO)N1C(C#N)[C@@H]3C[C@@H](C(=O)O)[C@H]([C@@H]1C2)N3C (some centres not stated),ILS at 6.25 mg/kg,[23],47%
same,ILS at 3.13 mg/kg,[24],92%
same,IC50,[3],0.09 µg/mL
same,T/C,[35],0.4
same,T/C,[36],0
same,T/C,[5],0.067
same,R,[6],1.09
same,R,[7],0.86
CCOC(=O)CSc1c(O)c2c(c(O)c1SCC(=O)OCC)[C@H](CO)N1C(C#N)[C@@H]3C[C@@H](C(=O)O)[C@H]([C@@H]1C2)N3C (some centres not stated),ILS at 200 mg/kg,[37],37%
same,IC50,[3],> 10 µg/mL
same,R,[6],0.9
